High-throughput results (PubChem)
Sampled rows, rich in hits. Any-hit rate of the full collection: about 3.8%.
Yeast lifespan up: yeast lifespan extension; 0.68% of 130,000 active; inhibition of the nicotinamide effect, % at 10 µM; S. cerevisiae growth with nicotinamide, OD615; deaD strain in restrictive glucose medium; AID 775;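 active means inhibition above a set limit, placed 3 SD over the median of all compounds, cut at about 26% in these data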;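 further: 0% = nicotinamide-treated wells and 100% = cells grown without nicotinamide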
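Assay system: DeaD-strain S. cerevisiae. Medium: CSMM-D glucose medium, restrictive. Reagent: nicotinamide, 1.5 mM, co-present with compound. Compound: 10 µM single point, 0.25% DMSO. Schedule: culture preincubation 4 h, compound exposure 48 h, both 30 °C. Detection: absorbance at 615 nm.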
Yeast growth inh: yeast BB579 growth reduction in restrictive medium; S. cerevisiae BB579 growth, OD615, 48 h; inhibition, % at 10 µM; 0.51% of 140,000 active;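 active means inhibition above a set limit, 3 SD over the mean compound inhibition, cut at about 44% in these data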
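System: Saccharomyces cerevisiae DeaD strain BB579, replicative lifespan model yeast | Buffer or medium: Restrictive glucose-based CSMM-D medium | Times: 4 h preincubation and 48 h exposure at 30 °C | Detection: OD615 turbidity measurement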
Measles CPE: protection of cells from measles virus | Measles virus-infected cells, CPE protection, absorbance | protection (pct of control), % at 4 µM | 1.5% of 140,000 active | AID 841; in the data active means protection mostly above about 24%, no sharp cut-off; inactive means mostly below about 26%
RAM network inh: inhibitors of the yeast RAM network. S. cerevisiae dse1pr::URA3 reporter, 5-FOA growth OD615, 2 d; analog-sensitive cbk1-as2 kinase mutant strain. AID 868. 1.8% of 190,000 active. inhibition, % at 50 µM;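 active means inhibition above a set limit, 3 SD over mean compound inhibition, cut at about 8.4% in these data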;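 further: 0% = DMSO-only wells with no growth and 100% = 10 µM 1-NA-PP1 full growth; inhibition rescues growth on 5-FOA so higher OD means more RAM inhibition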
RAM efflux-def: RAM network inhibition, efflux-deficient strain. S. cerevisiae efflux-deficient reporter strain, 5-FOA growth OD615, 2 days. 1,200 tested, under 10 active. shares compounds with RAM network inh. max inhibition, %; call rule not given here;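 further: plate controls were vehicle for no effect and reference inhibitor for full effect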
The depositor's hits bear a star; . = no result given.

SMILES	Yeast lifespan up	Yeast growth inh	Measles CPE	RAM network inh	others
COc1cc(NS(=O)(=O)c2ccc(NC(=S)NC(=O)/C=C/c3ccco3)cc2)ncn1	.	.	.	13*	RAM efflux-def=4
CCOCCCNC(=O)c1cc(=O)n(Cc2cccc(C)c2)c2ccccc12	.	.	.	12*	RAM efflux-def=1
O=C1CCC/C1=c1\s/c(=C\c2cccnc2)c(=O)n1-c1ccccc1	4	-41	28*	4
CON/C=C(\C=Nc1ccc(Cl)cc1Cl)c1ncc(C(F)(F)F)cc1Cl	-4	-64	10	13*	RAM efflux-def=3
CCOC(=O)c1ccccc1NC(=O)c1c(O)c2ccccc2n(CC)c1=O	5	-63	18	11*	RAM efflux-def=2
Cc1ccc(/C=C/S(=O)(=O)NCc2ccc(F)cc2)cc1	.	.	.	4
O=C(Nc1nnc(C2CC2)s1)c1cccc(S(=O)(=O)N2CC(c3ccccc3)CC2=O)c1 (stereo not drawn)	-10	-23	15	2
CN=C(Nc1cccc(Cl)c1)SC1CC(=O)N(c2ccc(OC)cc2)C1=O (stereo not drawn)	.	.	.	4
O=C(NN1CCN(Cc2ccccc2)CC1)c1ccc(Cl)cc1	.	.	.	2
C=CCc1cc(Cl)ccc1OCCOCCNC(C)CC (stereo not drawn)	.	.	.	1
COc1ccc(C(=O)Nc2cc(OC)c(Cl)cc2Cl)cc1	.	.	.	5
O=C(COC(=O)c1ccc(-c2ccccc2)cc1)Nc1ccccc1-c1ccccc1	5	-30	2	12*	RAM efflux-def=3
O=C(Nc1ccc(SC(F)(F)F)cc1)c1ccccn1	.	.	.	2
O=C(CSc1ccc(Br)cc1)Nc1ccccc1Oc1ccccc1	2	-16	4	11*	RAM efflux-def=2
c1ccc(C2Oc3ccccc3C3CC(c4cccs4)=NN32)cc1 (stereo not drawn)	3	5	26	0
C=CC[n+]1c(-c2ccc(Cl)cc2Cl)csc1Nc1c(C)n(C)n(-c2ccccc2)c1=O	.	.	.	0
O=C(c1cccs1)N(CC1CCCO1)c1nc(-c2ccccc2)cs1 (stereo not drawn)	-9	-32	9	16*	RAM efflux-def=2
CCOC(=O)c1c(-c2cccc([N+](=O)[O-])c2)csc1NC(=O)CCCOc1ccccc1	13	-10	19	14*	RAM efflux-def=3
CCOC(=O)c1c(-c2ccccc2)csc1NC(=O)CSc1ccccc1	3	-37	16	13*	RAM efflux-def=4
Cc1cccc(/C=C2\Oc3cc(OS(C)(=O)=O)ccc3C2=O)c1	-6	-37	9	12*	RAM efflux-def=4
CCOc1cc(NC(=S)NCCCN2CCOCC2)c(OCC)cc1NC(=O)c1ccc(C)cc1	.	.	.	1
COc1ccccc1NC(=S)N(CCN1CCCCCC1)Cc1cccs1	.	.	.	1
CSc1ncccc1C(=O)Nc1nnc(C2CC2)s1	.	.	.	3
CCOC(=O)CSc1nc2cc(S(=O)(=O)Nc3ccccc3OC)ccc2o1	-5	-33	14	3
NC(=O)C1CCN(C(=O)CSc2nc3ccccc3[nH]2)CC1	-10	-12	16	2
SMILES	Yeast lifespan up	Yeast growth inh	Measles CPE	RAM network inh	others
COc1ccc(COc2ccsc2C(=O)Nc2ccc(Cl)c(Cl)c2)cc1	-22	-49	5	14*	RAM efflux-def=2
Cc1ccc(S(=O)(=O)c2c(CO)c(-c3ccccc3)nn2C)cc1	.	.	.	14*	RAM efflux-def=4
O=c1c2ccccc2c(C=NCCc2ccccc2)c(O)n1Cc1ccccc1	-17	-11	6	13*	RAM efflux-def=3
CC(C)CCC(C)N=Cc1c(O)n(Cc2ccccc2)c(=O)c2ccccc12 (stereo not drawn)	17	-83	1	17*	RAM efflux-def=6
Cc1ccccc1Cn1c(-c2cncs2)nc2ccccc21	-8	-71	4	0
CCOc1cc(CNc2ccc(CNc3ncn[nH]3)cc2)ccc1OCc1ccccc1	-5	-11	4	12*	RAM efflux-def=7
Cc1ccc(CN2CCSc3ccc(C(=O)NCc4ccco4)cc32)cc1	.	.	.	14*	RAM efflux-def=2
Cc1nnc(SCC(=O)NCC(=O)Nc2ccc(F)c(F)c2F)n1Cc1ccccc1	.	.	.	0
CCc1cccc(NS(=O)(=O)c2ccc3c(c2)NC(=O)CC(=O)N3)c1	.	.	.	3
Cc1ccc(S(=O)(=O)N2CCN(C(=O)C3COc4ccccc4O3)CC2)cc1C (stereo not drawn)	-2	-50	6	17*	RAM efflux-def=3
Cc1ccccc1NC(=O)CCCSc1nc2ccccc2s1	-2	-22	4	18*	RAM efflux-def=2
COc1ccccc1-c1c(C)oc2cc(OCC(=O)OCc3ccccc3)ccc2c1=O	0	-19	6	7
COc1ccc(/C=C(\C#N)C(=O)NCCc2ccccc2)cc1OCc1ccccc1	2	-9	6	18*	RAM efflux-def=2
O=C(NC1CCCCC1)NC1CC2CCC(C1)N2C(=O)NCc1ccccc1 (stereo not drawn)	-6	-21	12	-1
Cc1ccsc1C(=O)N1CCC(CO)(Cc2ccccc2)CC1	.	.	.	0
COc1ccc(-c2nc(CCl)cs2)cc1OC	.	.	.	0
Cc1ccc(C(=O)c2ccccc2C(=O)OCC(=O)Nc2ccc(SC(F)F)cc2)cc1	5	-34	9	13*	RAM efflux-def=2
Cn1ncc2c(NNC(=O)c3ccc(Cl)cc3Cl)ncnc21	-3	10	27	1
CCCCOc1ccc(/C=C2/Sc3ccccc3C2=O)cc1	-14	-39	4	17*	RAM efflux-def=5
O=c1c(-c2nnc(SCc3ccc(Cl)cc3Cl)o2)cccn1Cc1ccccc1	5	-40	6	12*	RAM efflux-def=1
N/C(Cc1ccc([N+](=O)[O-])cc1)=N\OC(=O)COc1ccccc1Cl	-4	-18	2	4
Cc1cc(OCc2nnc(SCC(=O)OC3CCCCC3)o2)ccc1Cl	7	-40	20	12*	RAM efflux-def=2
Cc1cc(/C=C(/C#N)c2cccc(Cl)c2)c(C)n1C	-10	-57	4	17*	RAM efflux-def=4
CCC(=O)c1c(NCCc2ccccc2)cc(C)oc1=O	.	.	.	0
CCOC(=O)/C(C#N)=C(C)/C=C1\Sc2ccccc2N1CC	0	-49	2	22*	RAM efflux-def=3
SMILES	Yeast lifespan up	Yeast growth inh	Measles CPE	RAM network inh	others
CCOC(=O)C1(CCCc2ccccc2)CCN(C(=O)c2cnn(CC)c2)CC1	.	.	.	2
COc1cc(/C=N/NC(=O)c2ccc(COc3ccccc3Cl)o2)cc(Br)c1O	4	-63	5	6
Cc1ccnc(NS(=O)(=O)c2ccc(NC(=O)C3C4C=CC(C4)C3C(=O)O)cc2)n1 (stereo not drawn)	.	.	.	1
CCOC(=O)c1cccc(NC(=O)CSc2nnc(COc3ccccc3C)o2)c1	-3	6	12	12*	RAM efflux-def=1
Cc1cccc(C)c1NC(=O)C(c1ccccc1)N1CCC1=O (stereo not drawn)	3	23	7	-1
CCOC(=O)C1CCN(C(=O)c2cc3c(=O)n4ccccc4nc3n2C)CC1	.	.	.	-1
CC(C)(C)c1cc(OC(=O)c2ccccc2F)ccc1O	.	.	.	0
Cc1ccc(S(=O)(=O)CCC(=O)OCC(=O)Nc2cc(C)on2)cc1	-9	-28	7	1
Cc1cccc(-c2noc(CN(C(=O)CCc3ccccc3)C(C)C)n2)c1	11	-18	23	2
Cc1cccnc1Nc1nc(-c2ccc(O)cc2O)cs1	-5	-5	19	1
CCOC(=O)c1c(-c2ccccc2)csc1NC(=O)CSc1nnnn1C	-16	-38	7	8
